Results published in ChEMBL document CHEMBL1137660, “Molecular and biochemical characterization of the chromosome-encoded class A beta-lactamase BCL-1 from Bacillus clausii” (Antimicrob Agents Chemother, 2007).

What was measured:
[1] = Ratio of Kcat to Km for Bacillus clausii NR beta-lactamase BCL1 to ratio of Kcat/Km for Bacillus anthracis beta-lactamase Bla1
[2] = Ratio of Kcat for Bacillus clausii NR beta-lactamase BCL1 to Kcat for Bacillus cereus beta lactamase BcI
[3] = target: T1, Beta-lactamase (Bacillus clausii) (UniProt A8RR46); assay: Activity of Bacillus clausii NR beta-lactamase BCL1 expressed in Escherichia coli BL21 (DE3) assessed as specific activity per mg of protein at 100 uM; settings: Shouchella clausii
T1 sequence (whole entry): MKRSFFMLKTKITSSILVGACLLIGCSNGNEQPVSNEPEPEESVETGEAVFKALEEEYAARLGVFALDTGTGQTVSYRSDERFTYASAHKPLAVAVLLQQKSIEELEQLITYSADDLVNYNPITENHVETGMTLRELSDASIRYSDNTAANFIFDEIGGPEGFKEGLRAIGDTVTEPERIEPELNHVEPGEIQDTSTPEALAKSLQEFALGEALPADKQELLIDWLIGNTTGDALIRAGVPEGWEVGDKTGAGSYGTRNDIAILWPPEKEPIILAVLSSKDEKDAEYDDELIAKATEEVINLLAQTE
Outline: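 Enzyme from E. coli BL21(DE3)(pET-BCL-1), induced with 0.4 mM IPTG at 37°C for 5 h in TS broth with amoxicillin and kanamycin. Cells were sonicated. Enzyme purified by S-Sepharose (50 mM phosphate, pH 6.5) then Q-Sepharose (20 mM Tris-HCl, pH 9; 0–1 M NaCl gradient). Protein by DC assay. Activity read with 100 μM cephalothin as substrate.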

[4] = target: T1, Beta-lactamase (Bacillus clausii); assay: Induction of Bacillus clausii NR beta-lactamase BCL1 activity expressed in Escherichia coli BL21 (DE3) assessed as specific activity per mg of protein at 5 ug/ml; settings: Shouchella clausii
Outline: (§1)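 Induction in B. clausii NR and ATCC 21537 cultures using cefoxitin at 1 to 5 μg/ml as inducer. β-Lactamase activity of extracts read with 100 μM penicillin G as substrate and expressed per mg protein.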

[5] = target: T1, Beta-lactamase (Bacillus clausii); assay: Induction of Bacillus clausii ATCC 21537 beta-lactamase BCL1 activity expressed in Escherichia coli BL21 (DE3) assessed as specific activity per mg of protein at 5 ug/ml; settings: Shouchella clausii; outline: as §1
[6] = Ratio of Kcat for Bacillus cereus beta-lactamase BcI to Kcat for Bacillus clausii NR beta-lactamase BCL1

SMILES	fold change (FC) [1]	fold change (FC) [2]	further results
CCN1CCN(C(=O)N[C@@H](C(=O)N[C@@H]2C(=O)N3[C@@H]2SC(C)(C)[C@@H]3C(=O)O)c2ccccc2)C(=O)C1=O	10		
CO/N=C(\C(=O)N[C@@H]1C(=O)N2C(C(=O)O)=C(COC(C)=O)CS[C@H]12)c1csc(N)n1		100	
O=C(Cc1cccs1)N[C@@H]1C(=O)N2C(C(=O)[O-])=C(C[n+]3ccccc3)CS[C@H]12	2		
CC(=O)OCC1=C(C(=O)O)N2C(=O)[C@@H](NC(=O)Cc3cccs3)[C@H]2SC1		100	Activity [3]: 35 U
CO[C@@]1(NC(=O)Cc2cccs2)C(=O)N2C(C(=O)O)=C(COC(N)=O)CS[C@@H]21			Activity [4]: 500 U; Activity [5]: 500 U
CC1(C)S[C@@H]2[C@H](NC(=O)[C@H](N)c3ccc(O)cc3)C(=O)N2[C@H]1C(=O)O	10		
CO/N=C(\C(=O)N[C@@H]1C(=O)N2C(C(=O)O)=C(COC(N)=O)CS[C@H]12)c1ccco1		100	
CC1(C)S[C@@H]2[C@H](NC(=O)Cc3ccccc3)C(=O)N2[C@H]1C(=O)O	10		Ratio [6]: 200
CO/N=C(\C(=O)N[C@@H]1C(=O)N2C(C(=O)[O-])=C(C[n+]3cccc4c3CCC4)CS[C@H]12)c1csc(N)n1		500	
CC1(C)S[C@@H]2[C@H](NC(=O)[C@H](C(=O)O)c3ccsc3)C(=O)N2[C@H]1C(=O)O	10		
